According to ChEMBL document CHEMBL4145521, “Regioselective synthesis of 3,4-diaryl-5-unsubstituted isoxazoles, analogues of natural cytostatic combretastatin A4” (Eur J Med Chem, 2018):

What follows are molecules tested on Paracentrotus lividus (assay: Antimitotic activity against Paracentrotus lividus embryo assessed as embryo spinning after 15 mins to 20 hrs by light microscopy). Conditions: not given.
Type: functional
Method in brief: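 Free-swimming blastulae from the same culture were used just after hatching (8–10 h post-fertilization). They were kept in filtered seawater at room temperature and exposed to 2-fold decreasing concentrations. Spinning at the well bottom instead of forward swimming was monitored from 15 min to 20 h under light microscopy. The effective threshold concentration was recorded from duplicates.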
In the case of `COc1ccc(-c2noc(C(=O)O)c2-c2ccc(Cl)cc2)cc1`, the EC is reported as >4 µM. `CCOC(=O)C1O[N+]([O-])=C(c2ccc(OC)cc2)C1c1ccc([N+](=O)[O-])cc1` (centres undefined) was tested, and the EC was >4 µM. With `CCOC(=O)C1O[N+]([O-])=C(c2ccc(OC)cc2)C1c1cc(OC)cc(OC)c1` (centres undefined) the EC was >4 µM. In the case of `COc1cc(-c2conc2-c2ccccc2)c(OC)c2c1OCO2`, the EC is reported as >4 µM. For `COc1ccc(-c2noc(C(=O)O)c2-c2cc(OC)c(OC)c(OC)c2)cc1`, the EC was >5 µM. In the case of `CCOC(=O)C1O[N+]([O-])=C(c2ccc(OC)cc2)C1c1cc(OC)c(OC)c(OC)c1` (centres undefined), the EC is reported as >4 µM. `COc1cc(/C=C(/c2ccccc2)[N+](=O)[O-])c(OC)c2c1OCO2` was tested, and the EC was 1 µM. `COc1ccc(/C(=C/c2cccs2)[N+](=O)[O-])cc1` showed an EC of 2 µM. In the case of `COc1ccc(-c2nocc2-c2cc(OC)cc(OC)c2)cc1`, the EC is reported as >10 µM. For `COc1cc(-c2conc2-c2ccccc2)cc(OC)c1OC`, the EC was >4 µM. In the case of `COc1cc(-c2c(-c3ccccc3)noc2C(=O)O)c(OC)c2c1OCO2`, the EC is reported as >4 µM. `COc1ccc(-c2nocc2-c2cccs2)cc1` was tested, and the EC was >4 µM. With `COc1ccc(-c2nocc2-c2cccc(OC)c2)cc1` the EC was >10 µM. `COc1ccc(-c2noc(C(=O)O)c2-c2cc(OC)cc(OC)c2)cc1` was tested, and the EC was >40 µM. For `COc1ccc(-c2noc(C(=O)O)c2-c2cccc(OC)c2)cc1`, the EC was >4 µM. With `CCOC(=O)C1O[N+]([O-])=C(c2ccc(OC)cc2)C1c1ccc(Cl)cc1` (centres undefined) the EC was >4 µM. In the case of `COc1ccc(/C(=C/c2cnn(C)c2)[N+](=O)[O-])cc1`, the EC is reported as >4 µM. In the case of `CCOC(=O)C1O[N+]([O-])=C(c2ccc(OC)cc2)C1c1cccc(OC)c1` (centres undefined), the EC is reported as >4 µM. `CCOC(=O)C1O[N+]([O-])=C(c2ccccc2)C1c1cc(OC)c2c(c1OC)OCO2` (centres undefined) was tested, and the EC was >4 µM. `COc1ccc(/C=C(/c2ccccc2)[N+](=O)[O-])cc1` showed an EC of 4 µM. For `COc1ccc(/C(=C/c2cc(OC)c(OC)c(OC)c2)[N+](=O)[O-])cc1`, the EC was >4 µM. `COc1ccc(-c2nocc2-c2cnn(C)c2)cc1` was tested, and the EC was >4 µM. With `COc1ccc(-c2nocc2-c2ccc([N+](=O)[O-])cc2)cc1` the EC was >4 µM. `COc1ccc(-c2conc2-c2ccccc2)cc1` was tested, and the EC was 0.1 µM. For `COc1ccc(-c2nocc2-c2ccc(Cl)cc2)cc1`, the EC was >4 µM. Molecule `COc1ccc(/C=C\c2cc(OC)c(OC)c(OC)c2)cc1O` [COMBRETASTATIN A4] has an EC of 0.05 µM.

Each molecule was assayed on Paracentrotus lividus (assay: Antimitotic activity against Paracentrotus lividus embryo assessed as cleavage arrest measured at 5.5 hrs post fertilization by light microscopy). Conditions: not given.
Type: functional
Method in brief: (§1)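 Sea urchin eggs were fertilized with diluted sperm and cultured at room temperature in filtered seawater with paddle agitation (60 rpm), at up to 2000 embryos/mL. The effective threshold concentration causing cleavage alteration, death before hatching or full mitotic arrest was scored in duplicate.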
In the case of `COc1ccc(-c2noc(C(=O)O)c2-c2ccc(Cl)cc2)cc1`, the EC is reported as >4 µM. With `CCOC(=O)C1O[N+]([O-])=C(c2ccc(OC)cc2)C1c1ccc([N+](=O)[O-])cc1` (centres undefined) the EC was >4 µM. For `CCOC(=O)C1O[N+]([O-])=C(c2ccc(OC)cc2)C1c1cc(OC)cc(OC)c1` (centres undefined), the EC was >4 µM. `COc1cc(-c2conc2-c2ccccc2)c(OC)c2c1OCO2` was tested, and the EC was >4 µM. With `COc1ccc(-c2noc(C(=O)O)c2-c2cc(OC)c(OC)c(OC)c2)cc1` the EC was 2 µM. `CCOC(=O)C1O[N+]([O-])=C(c2ccc(OC)cc2)C1c1cc(OC)c(OC)c(OC)c1` (centres undefined) was tested, and the EC was >4 µM. `COc1cc(/C=C(/c2ccccc2)[N+](=O)[O-])c(OC)c2c1OCO2` was tested, and the EC was 4 µM. `COc1ccc(/C(=C/c2cccs2)[N+](=O)[O-])cc1` showed an EC of 2 µM. With `COc1ccc(-c2nocc2-c2cc(OC)cc(OC)c2)cc1` the EC was 2 µM. With `COc1cc(-c2conc2-c2ccccc2)cc(OC)c1OC` the EC was >4 µM. For `COc1cc(-c2c(-c3ccccc3)noc2C(=O)O)c(OC)c2c1OCO2`, the EC was >4 µM. In the case of `COc1ccc(-c2nocc2-c2cccs2)cc1`, the EC is reported as >4 µM. `COc1ccc(-c2nocc2-c2cccc(OC)c2)cc1` showed an EC of 4 µM. In the case of `COc1ccc(-c2noc(C(=O)O)c2-c2cc(OC)cc(OC)c2)cc1`, the EC is reported as >40 µM. `COc1ccc(-c2noc(C(=O)O)c2-c2cccc(OC)c2)cc1` was tested, and the EC was >4 µM. With `CCOC(=O)C1O[N+]([O-])=C(c2ccc(OC)cc2)C1c1ccc(Cl)cc1` (centres undefined) the EC was >4 µM. `COc1ccc(/C(=C/c2cnn(C)c2)[N+](=O)[O-])cc1` was tested, and the EC was >4 µM. In the case of `CCOC(=O)C1O[N+]([O-])=C(c2ccc(OC)cc2)C1c1cccc(OC)c1` (centres undefined), the EC is reported as >4 µM. `CCOC(=O)C1O[N+]([O-])=C(c2ccccc2)C1c1cc(OC)c2c(c1OC)OCO2` (centres undefined) was tested, and the EC was >4 µM. `COc1ccc(/C=C(/c2ccccc2)[N+](=O)[O-])cc1` gave an EC of 4 µM. In the case of `COc1ccc(/C(=C/c2cc(OC)c(OC)c(OC)c2)[N+](=O)[O-])cc1`, the EC is reported as 4 µM. `COc1ccc(-c2nocc2-c2cnn(C)c2)cc1` was tested, and the EC was >4 µM. For `COc1ccc(-c2nocc2-c2ccc([N+](=O)[O-])cc2)cc1`, the EC was >4 µM. Work on `COc1ccc(-c2conc2-c2ccccc2)cc1` yielded an EC of 0.05 µM. `COc1ccc(-c2nocc2-c2ccc(Cl)cc2)cc1` was tested, and the EC was >4 µM. With `COc1ccc(/C=C\c2cc(OC)c(OC)c(OC)c2)cc1O` [COMBRETASTATIN A4] the EC was 0.01 µM.

What follows are molecules tested on Paracentrotus lividus (assay: Toxicity in Paracentrotus lividus embryo assessed as embryo destruction at 2 to 4 uM by light microscopy). Conditions: in vivo.
Type: organism-based
`COc1cc(/C=C(/c2ccccc2)[N+](=O)[O-])c(OC)c2c1OCO2` was tested, and the Activity was “Toxic”. For `COc1ccc(/C(=C/c2cccs2)[N+](=O)[O-])cc1`, the Activity was “Toxic”. In the case of `COc1ccc(/C(=C/c2cc(OC)c(OC)c(OC)c2)[N+](=O)[O-])cc1`, the Activity is reported as “Toxic”.

The molecules below were run on Paracentrotus lividus (assay: Toxicity in Paracentrotus lividus embryo assessed as embryo death at 2 to 4 uM by light microscopy). Conditions: in vivo.
Type: organism-based
With `COc1cc(/C=C(/c2ccccc2)[N+](=O)[O-])c(OC)c2c1OCO2` the Activity was “Toxic”. In the case of `COc1ccc(/C(=C/c2cccs2)[N+](=O)[O-])cc1`, the Activity is reported as “Toxic”. `COc1ccc(/C(=C/c2cc(OC)c(OC)c(OC)c2)[N+](=O)[O-])cc1` was tested, and the Activity was “Toxic”.

Each molecule was assayed on Paracentrotus lividus (assay: Antimitotic activity against Paracentrotus lividus embryo assessed as cleavage alteration measured at 2.5 hrs post fertilization by light microscopy). Conditions: not given.
Type: functional
Method in brief: as §1
With `COc1ccc(-c2noc(C(=O)O)c2-c2ccc(Cl)cc2)cc1` the EC was >4 µM. In the case of `CCOC(=O)C1O[N+]([O-])=C(c2ccc(OC)cc2)C1c1ccc([N+](=O)[O-])cc1` (centres undefined), the EC is reported as >4 µM. For `CCOC(=O)C1O[N+]([O-])=C(c2ccc(OC)cc2)C1c1cc(OC)cc(OC)c1` (centres undefined), the EC was >4 µM. Work on `COc1cc(-c2conc2-c2ccccc2)c(OC)c2c1OCO2` yielded an EC of 2 µM. With `COc1ccc(-c2noc(C(=O)O)c2-c2cc(OC)c(OC)c(OC)c2)cc1` the EC was 0.2 µM. In the case of `CCOC(=O)C1O[N+]([O-])=C(c2ccc(OC)cc2)C1c1cc(OC)c(OC)c(OC)c1` (centres undefined), the EC is reported as >4 µM. Molecule `COc1cc(/C=C(/c2ccccc2)[N+](=O)[O-])c(OC)c2c1OCO2` has an EC of 2 µM. `COc1ccc(/C(=C/c2cccs2)[N+](=O)[O-])cc1` showed an EC of 0.2 µM. Work on `COc1ccc(-c2nocc2-c2cc(OC)cc(OC)c2)cc1` yielded an EC of 0.2 µM. Work on `COc1cc(-c2conc2-c2ccccc2)cc(OC)c1OC` yielded an EC of 4 µM. `COc1cc(-c2c(-c3ccccc3)noc2C(=O)O)c(OC)c2c1OCO2` was tested, and the EC was >4 µM. Work on `COc1ccc(-c2nocc2-c2cccs2)cc1` yielded an EC of 0.5 µM. Molecule `COc1ccc(-c2nocc2-c2cccc(OC)c2)cc1` has an EC of 0.52 µM. For `COc1ccc(-c2noc(C(=O)O)c2-c2cc(OC)cc(OC)c2)cc1`, the EC was 20 µM. In the case of `COc1ccc(-c2noc(C(=O)O)c2-c2cccc(OC)c2)cc1`, the EC is reported as >4 µM. For `CCOC(=O)C1O[N+]([O-])=C(c2ccc(OC)cc2)C1c1ccc(Cl)cc1` (centres undefined), the EC was >4 µM. `COc1ccc(/C(=C/c2cnn(C)c2)[N+](=O)[O-])cc1` was tested, and the EC was 2 µM. `CCOC(=O)C1O[N+]([O-])=C(c2ccc(OC)cc2)C1c1cccc(OC)c1` (centres undefined) showed an EC of 4 µM. With `CCOC(=O)C1O[N+]([O-])=C(c2ccccc2)C1c1cc(OC)c2c(c1OC)OCO2` (centres undefined) the EC was >4 µM. In the case of `COc1ccc(/C=C(/c2ccccc2)[N+](=O)[O-])cc1`, the EC is reported as 2 µM. `COc1ccc(/C(=C/c2cc(OC)c(OC)c(OC)c2)[N+](=O)[O-])cc1` showed an EC of 1 µM. With `COc1ccc(-c2nocc2-c2cnn(C)c2)cc1` the EC was >4 µM. With `COc1ccc(-c2nocc2-c2ccc([N+](=O)[O-])cc2)cc1` the EC was >4 µM. With `COc1ccc(-c2conc2-c2ccccc2)cc1` the EC was 0.005 µM. With `COc1ccc(-c2nocc2-c2ccc(Cl)cc2)cc1` the EC was >4 µM. For `COc1ccc(/C=C\c2cc(OC)c(OC)c(OC)c2)cc1O` [COMBRETASTATIN A4], the EC was 0.002 µM.
